How the values were obtained:
[1] = test system: Human immunodeficiency virus 1; experiment: Antiviral activity against HIV1 NL4.3-Ren infected in human MT2 cells assessed as inhibition of viral growth by measuring relative luminescence units at 10 uM measured 48 hrs post infection by luminometry relative to untreated control; assay type: functional; parameters: scale not given: the % may be the effect or the level left
[2] = Selectivity index, ratio of CC50 for mock-infected human MT2 cells to IC50 for HIV1 NL4.3-Ren infected in human MT2 cells; assay type: functional
[3] = Cytotoxicity against mock-infected human MT2 cells assessed as reduction in cell viability incubated for 48 hrs by cell-titer Glo assay; assay type: cell-based
Summary of the method: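 Uninfected MT-2 cells received RPMI medium instead of viral supernatant and were treated in parallel with the same fivefold dilutions (100–0.032 μM). […] Values are the mean of at least three independent experiments.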

[4] = test system: Human immunodeficiency virus 1; experiment: Antiviral activity against HIV1 NL4.3-Ren infected in human MT2 cells assessed as inhibition of viral growth at 10 uM measured 48 hrs post infection by luminometry; assay type: functional; settings: Human immunodeficiency virus 1, NL4.3-Ren, MT2, 48 h
[5] = test system: Human immunodeficiency virus 1; experiment: Antiviral activity against HIV1 NL4.3-Ren infected in human MT2 cells assessed as inhibition of viral growth measured 48 hrs post infection by luminometry; assay type: functional, organism-based; settings: Human immunodeficiency virus 1, NL4.3-Ren, MT2, 48 h
Summary of the method: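 MT-2 cells infected with X4-tropic HIV-1 NL4.3-Ren supernatant produced in 293T cells. Fivefold serial dilutions from 100 to 0.032 μM were tested. At 48 h postinfection, cells were lysed and Renilla luciferase RLU were measured. IC50 was fitted from the dose–response curve; values are the mean of at least three independent experiments.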

In the case of `C=C(C=O)[C@@H]1CC[C@]2(C)CC[C@]3(C)[C@H](CC[C@@H]4[C@@]5(C)CCC(=O)C(C)(C)[C@@H]5[C@H](O)C[C@]43C)[C@@H]12`, the Activity [1] is reported as 5%, the “Ratio CC50/IC50” value [2] is reported as 1.3 and the CC50 at 48 h [3] is reported as 10.4 µM. For the same molecule, the inhibition at 10 µM [4] was greater than 50% and the IC50 [5] was 7.9 µM.

With `C=C(C=O)[C@@H]1CC[C@]2(C)CC[C@]3(C)[C@H](CC[C@@H]4[C@@]5(C)CCC(=O)C(C)(C)[C@@H]5CC[C@]43C)[C@@H]12` the Activity [1] was 0%, the “Ratio CC50/IC50” value [2] was 4.2 and the CC50 at 48 h [3] was 5.7 µM. For the same molecule, the inhibition at 10 µM [4] was greater than 50% and the IC50 [5] was 1.4 µM.

With `C=C(C=O)[C@@H]1CC[C@]2(COC(C)=O)CC[C@]3(C)[C@H](CC[C@@H]4[C@@]5(C)CC[C@H](O)C(C)(C)[C@@H]5CC[C@]43C)[C@@H]12` the Activity [1] was 0%, the “Ratio CC50/IC50” value [2] was 8.2 and the CC50 at 48 h [3] was 14.2 µM. For the same molecule, the inhibition at 10 µM [4] was greater than 50% and the IC50 [5] was 1.7 µM.

For `C=C(C)[C@@H]1CC[C@]2(C=O)CC[C@]3(C)[C@H](CC[C@@H]4[C@@]5(C)CCC(=O)C(C)(C)[C@@H]5CC[C@]43C)[C@@H]12` [BETULONAL], the “Ratio CC50/IC50” value [2] was 4.8, the CC50 at 48 h [3] was 20 µM and the inhibition at 10 µM [4] was greater than 50%. For the same molecule, the IC50 [5] was 4.2 µM.

With `C=C(C)[C@@H]1CC[C@]2(CO)CC[C@]3(C)[C@H](CC[C@@H]4[C@@]5(C)CCC(=O)C(C)(C)[C@@H]5CC[C@]43C)[C@@H]12` [BETULONE] the “Ratio CC50/IC50” value [2] was greater than 24.5, the CC50 at 48 h [3] was greater than 100 µM and the inhibition at 10 µM [4] was greater than 50%. The IC50 [5] was 4.1 µM.

For `C=C(C)[C@@H]1CC[C@]2(C(=O)O)CC[C@]3(C)[C@H](CC[C@@H]4[C@@]5(C)CC[C@H](OC(=O)CC(C)(C)C(=O)O)C(C)(C)[C@@H]5CC[C@]43C)[C@@H]12` [BEVIRIMAT], the “Ratio CC50/IC50” value [2] was greater than 1000, the CC50 at 48 h [3] was greater than 10 µM and the inhibition at 10 µM [4] was greater than 50%. The IC50 [5] was 0.01 µM.

With `C=C(C)[C@@H]1CC[C@]2(C)CC[C@]3(C)[C@@H](CC[C@@H]4[C@@]5(C)[C@@H](O)C[C@H](O)C(C)(C)[C@@H]5CC[C@]43C)[C@@H]12` [GLOCHIDIOL] the “Ratio CC50/IC50” value [2] was 1.4, the CC50 at 48 h [3] was 20 µM and the inhibition at 10 µM [4] was greater than 50%. It also gave an IC50 [5] of 13.9 µM.

With `C=C1C(=O)O[C@@H]2C[C@]3(C)CC[C@]4(C)[C@H](CC[C@@H]5[C@@]6(C)CCC(=O)C(C)(C)[C@@H]6CC[C@]54C)[C@H]3[C@H]12` [OCHRACEOLIDE A] the “Ratio CC50/IC50” value [2] was greater than 2.6, the CC50 at 48 h [3] was greater than 100 µM and the inhibition at 10 µM [4] was greater than 50%. It also gave an IC50 [5] of 39 µM.

Reference: ChEMBL document CHEMBL3580560, “Isolation, Structural Modification, and HIV Inhibition of Pentacyclic Lupane-Type Triterpenoids from Cassine xylocarpa and Maytenus cuzcoina” (J Nat Prod, 2015)
